# An excerpt weighted towards active compounds, which were near 1.6% of everything screened.
# FLuc inh counter – counter-screen for luciferase assay inhibitors: firefly luciferase inhibition; ATPLite firefly luciferase biochemical luminescence, 10 min; inhibition, % at 10 µM; 1.5% of 200,000 active; AID 1006;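 active = inhibition above about 50% when tested at 10 µM, limit read from the data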
# Target sequence (P08659 whole entry, looked up): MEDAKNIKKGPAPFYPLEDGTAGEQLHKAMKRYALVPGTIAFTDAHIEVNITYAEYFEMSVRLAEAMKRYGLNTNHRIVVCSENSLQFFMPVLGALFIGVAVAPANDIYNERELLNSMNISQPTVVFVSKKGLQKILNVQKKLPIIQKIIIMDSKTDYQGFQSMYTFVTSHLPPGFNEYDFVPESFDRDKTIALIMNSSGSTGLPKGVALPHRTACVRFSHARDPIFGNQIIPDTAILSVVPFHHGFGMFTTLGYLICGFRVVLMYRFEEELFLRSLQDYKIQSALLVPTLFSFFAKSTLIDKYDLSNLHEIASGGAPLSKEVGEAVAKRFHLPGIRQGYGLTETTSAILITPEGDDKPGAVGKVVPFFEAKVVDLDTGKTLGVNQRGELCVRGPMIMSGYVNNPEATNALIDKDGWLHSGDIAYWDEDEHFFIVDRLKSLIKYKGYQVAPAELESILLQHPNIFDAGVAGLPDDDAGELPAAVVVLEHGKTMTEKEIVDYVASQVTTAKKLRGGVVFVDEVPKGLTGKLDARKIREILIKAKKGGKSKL
# C8 TRAIL sens – caspase-8 TRAIL sensitization. inhibition (viability loss, TRAIL sensitization), % at 10 µM. 1% of 360,000 active. NB7+C8 cells + TRAIL, ATPlite viability luminescence. AID 624354;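 active = compounds causing at least 50% loss of cell viability in the single-dose screen, relative to plate controls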
# PPC-1+TRAIL kill – PPC-1 cancer cell killing with TRAIL present. PPC-1 cells + TRAIL, ATPLite viability luminescence. cell killing (% activity), % at 4 µM or 5 µM. 0.41% of 220,000 active;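 active = cell killing above 50% in the first pass at 4 µM, then a duplicate retest at 5 µM averaging 50% or more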;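 also: plate controls were cells with TRAIL plus DMSO for no effect and medium-only wells lacking cells for full effect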
# FLuc stim CS – affects firefly luciferase, flagging false hits in luciferase stimulation screens; 200,000 tested, under 10 active; ATPlite luciferase biochemical, luminescence, 10 min; 0 = ATP-free wells, 1 = DMSO control; activation factor at 10 µM;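 active = luciferase activation factor, scaled between plate controls, of at least 2 with compound at 10 µM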
#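 Assay system – cell-free luciferase reagent · Medium – PBS-based ATP solution · Dosing – test compounds dosed from 2 mM stocks in 100% DMSO · Timing – 10 min, room temperature · Technique – light output (luminescence) · Measure – luminescence gain marking luciferase activators · Controls – No-ATP low control, compound-free enzyme-plus-ATP high control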
# * hit, by the source's call; · = no result shown.
SMILES,FLuc inh counter,C8 TRAIL sens,PPC-1+TRAIL kill,FLuc stim CS
O=C(Nc1nc2cc3c(cc2s1)OCCO3)c1ccco1,·,88*,·,·
Cc1ccc2nc(-c3ccc(NC(=O)C(C)N4C(=O)c5ccccc5C4=O)cc3)sc2c1 (configuration not stated),7,17,0,0.9
CS(=O)(=O)c1nncn1-c1ccccc1,-4,-2,-4,1
CCN(CC)CCn1c(NCc2nc3ccccc3n2Cc2ccccc2)nc2ccccc21,-4,-9,10,1
CCCCOc1ccc(C(=O)Nc2ccc(OCC(=O)N3CCOCC3)cc2)cc1,·,70*,·,·
COc1ccc(-n2ncc3c(N(C)C4CCCCC4)ncnc32)cc1,·,85*,·,·
CCCOc1ccc(-c2csc3nc[nH]c(=O)c23)cc1,·,19,·,·
COC(=O)C(/C=N/OCc1ccc([N+](=O)[O-])cc1)NC(=O)c1ccccc1 (configuration not stated),-3,-4,-1,1
O=C(O)c1ccc(-c2cccc([N+](=O)[O-])c2)o1,·,4,12,·
Cc1cc(O)ccc1Nc1nc(-c2cccs2)cs1,78*,2,4,0.2
O=C(Cc1csc(NC(=O)c2ccccc2)n1)NO,-2,11,11,1
O=C(CSc1nc2ccccc2c(=O)n1CCCN1CCOCC1)Nc1ccc2c(c1)OCO2,-8,-3,15,1.1
NNc1nc(-c2ccccc2Cl)nc2sc3c(c12)CCCC3,82*,49,11,0.2
CCN(CC)c1ccc2cc(-c3nc4ccccc4n3C)c(=O)oc2c1,24,29,13,0.8
Cc1ccc(C(=O)N/N=C\c2c(C)nn(-c3ccccc3)c2Cl)cn1,51*,45,3,0.5
O=C(Nc1ccc(NC(=O)C2CCCCC2)cn1)c1ccco1,86*,70*,58*,0.1
COc1ccc(Oc2nc3ccccc3n(C)c2=O)cc1,-7,6,15,1.1
CC(C)C[C@@H]1NC(=O)[C@H](Cc2ccccc2)N(C)C(=O)[C@H](C)NC(=O)c2ccccc2NC(=O)[C@H](Cc2ccc(O)cc2)N(C)C1=O,·,25,6,·
COCCNC(=O)c1onc(CSc2ccccc2F)c1C(=O)O,-6,-1,55*,1.1
COC(=O)CC1=NN(c2nc3ccccc3s2)C(=O)/C1=C/N(C)C,72*,3,18,0.3
CCOC(=O)C1CCN(c2ncnc3c2oc2ccccc23)CC1,-1,14,-9,1
Cc1cc(NCCCn2ccnc2)n2ncc(-c3ccc(Cl)cc3)c2n1,34,54*,7,0.7
Cc1oncc1-c1csc(-c2ccccc2Cl)n1,-4,6,-3,1
CCOC(=O)[C@]12Cc3c(cc(OC)c(OC)c3OC)[C@H]1N(C1CCCCC1)C(=O)c1cc(OC)ccc12,·,67*,·,·
COc1ccc(-n2c(C)cc(-c3cn4cccc(C)c4n3)c2C)cc1,-6,-5,6,1.1
SMILES,FLuc inh counter,C8 TRAIL sens,PPC-1+TRAIL kill,FLuc stim CS
Cc1nnc(NC2=NCCC2)o1,0,-6,3,1
O=C1NC(=S)NC1=Cc1ccc(O)cc1,·,-14,·,·
CC(=O)Nc1cccc(NC(=O)Cc2cccs2)c1,·,-20,·,·
O=C(N/N=C/c1ccccc1O)c1ccc2c(c1)OCO2,·,45,·,·
Cc1cccnc1Nc1nc(-c2ccccc2)cs1,·,11,·,·
CC(C)COCC(O)CC(Cc1ccccc1)C(=O)NN (configuration not stated),-2,-6,-5,1
COC(=O)c1cccc(S(=O)(=O)N(Cc2ccco2)Cc2cc3cc(OC)c(OC)cc3[nH]c2=O)c1,-3,-4,5,1
Cn1c(SCc2nc3ccccc3c(=O)[nH]2)nc2ccccc21,5,-1,10,0.9
Nc1ccc(-c2cnc3ccccc3n2)cc1,·,-6,·,·
Clc1ccc(-c2nc3n(n2)Cc2ccccc2-3)cc1,58*,59*,22,0.4
CN(C)c1ccc(NC(=O)Oc2ccccc2)cc1,74*,-1,-26,0.3
CCN1CCN(c2ccc(S(=O)(=O)N3CCOCC3)cc2NC(=O)/C=C/c2ccc([N+](=O)[O-])cc2)CC1,·,53*,·,·
Cc1ccc(CN=c2c([N+](=O)[O-])nn(-c3cccc(Cl)c3)n2O)cc1,-1,0,20,1
O=C(/C=C/Nc1ccccc1)c1ccccc1,92*,64*,23,0.1
Cn1cccc1C(=O)C(=O)Nc1ccccc1,52*,32,22,0.5
O=C1Nc2ccccc2N(C(=O)c2ccc3ccccc3c2)C1c1nc2ccccc2[nH]1 (configuration not stated),·,58*,·,·
O=C(CCc1ccccc1)NNC(=O)C1CCCCC1,-10,2,5,1.1
N/C(=N\OC(=O)COc1ccc(Br)cc1Cl)c1ccncc1,14,11,24,0.9
CCOC(=O)C1CCN(CCC(=O)Nc2cccc(Cl)c2C)CC1,-4,-4,5,1
O=C(CCl)N(c1ccccc1)c1ccccc1,-4,94*,-6,1
COc1ccc(-n2ncc3c(N4CCN(Cc5ccccc5)CC4)ncnc32)cc1,-7,38,17,1.1
O=C(Nc1nc(-c2cccs2)cs1)c1ccco1,53*,-3,26,0.5
COc1cc(NCCCCC(C)N)c2nccc(C)c2c1 (configuration not stated),·,54*,·,·
Oc1ccc(/C=N/NC(=S)Nc2cccnc2)cc1,·,71*,40,·
COc1ccc(Nc2nc(-c3cc4cccc(OC)c4oc3=O)cs2)cc1,-1,-5,20,1
SMILES,FLuc inh counter,C8 TRAIL sens,PPC-1+TRAIL kill,FLuc stim CS
COCCOCCn1c(/C=C/c2ccccc2)nc2ccccc21,84*,53*,48,0.2
Cc1nc(N/N=C/c2ccccn2)sc1C,94*,·,70*,0.1
CC(/C=N/NC(=O)c1cccnc1)=C\c1ccccc1,65*,16,37,0.4
CS(=O)(=O)N1CCN(Cc2ccc([N+](=O)[O-])cc2)CC1,-8,-2,-1,1.1
CC1=CC2C(C(O)CC3(C)C2CC(C)C32OCOC23COCO3)C2(C)C/C(=C\O)C(=O)C=C12 (configuration not stated),·,94*,·,·
CCc1cc2c(=O)[nH]c(N3CCCC3)nc2s1,3,-10,12,1
Cc1ccc(-c2nn3c(C)nnc3c3ccccc23)cc1S(=O)(=O)NCc1ccccc1,-8,52*,-4,1.1
Cn1cccc1-c1nc2ccc(NC(=O)c3ccco3)cc2[nH]1,10,21,18,0.9
CC(c1ccco1)N(C(=O)COc1ccc(Cl)cc1)c1ccccn1 (configuration not stated),11,15,21,0.9
COC(=O)c1ccc(CCc2cc(O)c(Br)cc2O)cc1,·,49*,·,·
O=C(CSc1ncnc2c1nnn2Cc1ccc(F)cc1)NCC1CCCO1 (configuration not stated),·,16,·,·
O=C(Nc1ccc(N2CCCCC2)cc1)c1ccc2ccccc2n1,54*,42,45,0.5
COc1ccc2c(c1)CCC/C2=N/OC(=O)c1ccccc1OC,15,7,3,0.9
CN=c1sc(C(=O)Nc2ccccc2)c(C)n1C,-2,2,-2,1
COC(=O)C[C@@H]1CC[C@H](NC(=O)Cc2ccccn2)[C@@H](CO)O1,·,8,·,·
COCCCNC(=O)COC(=O)c1ccc(-c2nc3ccccc3s2)s1,25,13,15,0.8
Fc1cccc(CSc2nc3ccncc3[nH]2)c1,78*,58*,41,0.2
